Experimental data from ChEMBL document CHEMBL3865797, “Design, synthesis and biological evaluation of berberine-benzimidazole hybrids as new type of potentially DNA-targeting antimicrobial agents” (Eur J Med Chem, 2016).
The source made the active and inactive calls. The calls are words filed in the database; no cut-off is given here.

Columns and labels:
Staphylococcus aureus [1] = assay: Antibacterial activity against Staphylococcus aureus ATCC 25923 measured after 24 hrs by two-fold serial dilution method; assay type: functional; conditions: ATCC 25923, 24 h
Procedure, shortened: (§1)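 MIC by two-fold serial broth microdilution in 96-well plates, following NCCLS recommendations. Chloromycin, norfloxacin and fluconazole serve as reference drugs. The MIC is read as the lowest concentration that inhibits growth, in µg/mL.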

Staphylococcus aureus [2] = assay: Antibacterial activity against methicillin-resistant Staphylococcus aureus N315 measured after 24 hrs by two-fold serial dilution method; assay type: functional; conditions: N315, 24 h
Procedure, shortened: (§2)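 Two-fold serial dilution in 96-well microtest plates following NCCLS guidance (micro broth dilution). Chloromycin and norfloxacin serve as positive controls. MIC is reported in µg/mL.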

Bacillus subtilis = assay: Antibacterial activity against Bacillus subtilis measured after 24 hrs by two-fold serial dilution method; assay type: functional; procedure, shortened: as §1
Micrococcus luteus = assay: Antibacterial activity against Micrococcus luteus ATCC 4698 measured after 24 hrs by two-fold serial dilution method; assay type: functional; conditions: NCTC 2665, 24 h; procedure, shortened: as §1
Proteus vulgaris = assay: Antibacterial activity against Bacillus proteus ATCC 13315 measured after 24 hrs by two-fold serial dilution method; assay type: functional; conditions: ATCC 13315, 24 h; procedure, shortened: as §1
Escherichia coli [3] = assay: Antibacterial activity against Escherichia coli JM109 measured after 24 hrs by two-fold serial dilution method; assay type: functional; conditions: JM109, 24 h; procedure, shortened: as §1
Pseudomonas aeruginosa = assay: Antibacterial activity against Pseudomonas aeruginosa measured after 24 hrs by two-fold serial dilution method; assay type: functional; procedure, shortened: as §1
Salmonella typhi = assay: Antibacterial activity against Salmonella typhi measured after 24 hrs by two-fold serial dilution method; assay type: functional, Salmonella enterica subsp. enterica serovar Typhi; conditions: Salmonella enterica; procedure, shortened: as §2
Candida albicans = assay: Antifungal activity against Candida albicans ATCC 76615 measured after 24 hrs by two-fold serial dilution method; assay type: functional; conditions: ATCC 76615, 24 h; procedure, shortened: as §1
[4] = Antifungal activity against Candida utilis measured after 24 hrs by two-fold serial dilution method; assay type: functional; conditions: Cyberlindnera jadinii; procedure, shortened: as §1
[5] = Antifungal activity against Saccharomyces cerevisiae measured after 24 hrs by two-fold serial dilution method; assay type: functional; procedure, shortened: as §1
Aspergillus flavus = assay: Antifungal activity against Aspergillus flavus measured after 24 hrs by two-fold serial dilution method; assay type: functional; procedure, shortened: as §1
Escherichia coli [6] = assay: Induction of Escherichia coli supercoiled pET-28a DNA cleavage measured at 0.1 mM after 5 hrs by agarose gel electrophoresis method
Staphylococcus aureus [7] = assay: Induction of membrane permeabilization in methicillin-resistant Staphylococcus aureus N315 at 12 times MIC by propidium iodide staining-based fluorescence analysis; assay type: functional
Procedure, shortened: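 Cells are exposed to the agent at 12 × MIC, then stained with propidium iodide. The dye enters only cells with compromised membranes and fluoresces on binding DNA, so fluorescence serves as the permeabilization read-out.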

Escherichia coli [8] = assay: Induction of membrane permeabilization in Escherichia coli DH52 at 12 times MIC by propidium iodide staining-based fluorescence analysis; assay type: functional
Procedure, shortened: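 Propidium iodide uptake measured by fluorescence in E. coli DH52 exposed to agent at 12 × MIC. The dye enters bacteria with compromised membranes and fluoresces on binding DNA.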

Bos taurus [9] = species: Bos taurus; assay: Binding affinity to calf thymus DNA assessed as hypochromic effect by UV-vis spectroscopy
Bos taurus [10] = species: Bos taurus; assay: Binding affinity to calf thymus DNA assessed as increase in maximum absorption peak at 260 nm by UV-vis spectroscopy
Procedure, shortened: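 Absorption spectra of DNA recorded at pH 7.4 and 298 K with increasing concentrations of added agent. Absorbance at 260 nm of the complex is compared with the summed absorbance of free DNA and free agent.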

Bos taurus [11] = species: Bos taurus; assay: Binding affinity to calf thymus DNA by UV-vis spectroscopy
Bos taurus [12] = species: Bos taurus; assay: Binding affinity to calf thymus DNA assessed as DNA intercalation by neutral red dye based UV-vis spectroscopy

Compound | MIC (Staphylococcus aureus [1]) | MIC (Staphylococcus aureus [2]) | MIC (Bacillus subtilis) | MIC (Micrococcus luteus) | MIC (Proteus vulgaris) | MIC (Escherichia coli [3]) | MIC (Pseudomonas aeruginosa) | MIC (Salmonella typhi) | MIC80 (Candida albicans) | MIC80 [4] | MIC80 [5] | MIC80 (Aspergillus flavus) | Activity (Escherichia coli [6]) | Activity (Staphylococcus aureus [7]) | Activity (Escherichia coli [8]) | Activity (Bos taurus [9]) | Activity (Bos taurus [10]) | K (Bos taurus [11]) | Activity (Bos taurus [12])
CCCCCCCn1c(COc2c(OC)ccc3cc4[n+](cc23)CCc2cc3c(cc2-4)OCO3)nc2ccccc21.[Cl-] | 4 µg/mL | 8 µg/mL | 32 µg/mL | 64 µg/mL | 512 µg/mL | 4 µg/mL | 16 µg/mL | 2 µg/mL | 4 µg/mL | 8 µg/mL | 512 µg/mL | 32 µg/mL | Dose-dependent effect | Active | Active | Active | Dose-dependent effect | 4.12 ×10⁴ L/mol | Active
CCCn1c(COc2c(OC)ccc3cc4[n+](cc23)CCc2cc3c(cc2-4)OCO3)nc2ccccc21.[Cl-] | 128 µg/mL | 4 µg/mL | 64 µg/mL | 32 µg/mL | 256 µg/mL | 256 µg/mL | 64 µg/mL | 4 µg/mL | 64 µg/mL | 16 µg/mL | 512 µg/mL | 16 µg/mL | – | – | – | – | – | – | –
COc1ccc2cc3[n+](cc2c1OCc1nc2ccccc2n1Cc1cccc(F)c1)CCc1cc2c(cc1-3)OCO2.[Cl-] | 512 µg/mL | 512 µg/mL | 512 µg/mL | 16 µg/mL | 128 µg/mL | 512 µg/mL | 256 µg/mL | 256 µg/mL | 512 µg/mL | 8 µg/mL | 256 µg/mL | 32 µg/mL | – | – | – | – | – | – | –
CCCCCCCCCCCCCCCCCCn1c(COc2c(OC)ccc3cc4[n+](cc23)CCc2cc3c(cc2-4)OCO3)nc2ccccc21.[Cl-] | 512 µg/mL | 512 µg/mL | 512 µg/mL | 512 µg/mL | 64 µg/mL | 512 µg/mL | 512 µg/mL | 256 µg/mL | 512 µg/mL | 128 µg/mL | 512 µg/mL | 512 µg/mL | – | – | – | – | – | – | –
COc1ccc2cc3[n+](cc2c1OCc1nc2ccccc2n1Cc1ccc(F)cc1)CCc1cc2c(cc1-3)OCO2.[Cl-] | 512 µg/mL | 512 µg/mL | 512 µg/mL | 512 µg/mL | 32 µg/mL | 512 µg/mL | 512 µg/mL | 8 µg/mL | 512 µg/mL | 8 µg/mL | 256 µg/mL | 16 µg/mL | – | – | – | – | – | – | –
COc1ccc2cc3[n+](cc2c1OCc1nc2ccc(F)cc2[nH]1)CCc1cc2c(cc1-3)OCO2.[Cl-] | 8 µg/mL | 512 µg/mL | 256 µg/mL | 16 µg/mL | 16 µg/mL | 32 µg/mL | 256 µg/mL | 16 µg/mL | 512 µg/mL | 64 µg/mL | 256 µg/mL | 32 µg/mL | – | – | – | – | – | – | –
CCn1c(COc2c(OC)ccc3cc4[n+](cc23)CCc2cc3c(cc2-4)OCO3)nc2ccccc21.[Cl-] | 512 µg/mL | 128 µg/mL | 512 µg/mL | 64 µg/mL | 512 µg/mL | 64 µg/mL | 512 µg/mL | 512 µg/mL | 512 µg/mL | 128 µg/mL | 512 µg/mL | 256 µg/mL | – | – | – | – | – | – | –
COc1ccc2cc3[n+](cc2c1OCc1nc2ccccc2n1Cc1ccc([N+](=O)[O-])cc1)CCc1cc2c(cc1-3)OCO2.[Cl-] | 64 µg/mL | 512 µg/mL | 512 µg/mL | 32 µg/mL | 32 µg/mL | 32 µg/mL | 512 µg/mL | 256 µg/mL | 128 µg/mL | 32 µg/mL | 128 µg/mL | 64 µg/mL | – | – | – | – | – | – | –
CCCCCCCCCCCCn1c(COc2c(OC)ccc3cc4[n+](cc23)CCc2cc3c(cc2-4)OCO3)nc2ccccc21.[Cl-] | 8 µg/mL | 128 µg/mL | 512 µg/mL | 128 µg/mL | 512 µg/mL | 16 µg/mL | 512 µg/mL | 8 µg/mL | 16 µg/mL | 16 µg/mL | 512 µg/mL | 128 µg/mL | – | – | – | – | – | – | –
CCCCCCCCn1c(COc2c(OC)ccc3cc4[n+](cc23)CCc2cc3c(cc2-4)OCO3)nc2ccccc21.[Cl-] | 8 µg/mL | 64 µg/mL | 8 µg/mL | 64 µg/mL | 512 µg/mL | 512 µg/mL | 8 µg/mL | 32 µg/mL | 16 µg/mL | 32 µg/mL | 512 µg/mL | 256 µg/mL | – | – | – | – | – | – | –
COc1ccc2cc3[n+](cc2c1OCc1nc2ccccc2n1Cc1ccc(Cl)cc1Cl)CCc1cc2c(cc1-3)OCO2.[Cl-] | 64 µg/mL | 4 µg/mL | 512 µg/mL | 16 µg/mL | 8 µg/mL | 16 µg/mL | 32 µg/mL | 16 µg/mL | 512 µg/mL | 2 µg/mL | 512 µg/mL | 16 µg/mL | – | – | – | – | – | – | –
